# Reference: ChEMBL document CHEMBL1255424, “Antistaphylococcal activity of ACHN-490 tested alone and in combination with other agents by time-kill assay” (2010)
# Tests used:
# Type in all cases: functional
# Staphylococcus aureus [1] = assay: Antibacterial activity against vancomycin-hetero-intermediate Staphylococcus aureus after 24 hrs by modified broth macrodilution method
# Procedure, shortened: (§1)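 MIC read after 24 h incubation by modified broth macrodilution, validated per CLSI recommendations, against recent clinical MRSA isolates (hospital- and community-acquired, hVISA, VISA, VRSA). Daptomycin tests ran in Mueller-Hinton broth with added calcium.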
# Staphylococcus aureus [2] = assay: Antibacterial activity against community-acquired methicillin-resistant panton-valentine leukocidin-positive Staphylococcus aureus isolate 950 after 24 hrs by modified broth macrodilution method; settings: isolate 950, 24 h; procedure, shortened: as §1
# Staphylococcus aureus [3] = assay: Antibacterial activity against vancomycin-intermediate Staphylococcus aureus isolate 1012 after 24 hrs by modified broth macrodilution method; settings: isolate 1012, 24 h; procedure, shortened: as §1
# Staphylococcus aureus [4] = assay: Antibacterial activity against vancomycin-resistant Staphylococcus aureus isolate 509 after 24 hrs by modified broth macrodilution method; settings: isolate 509, 24 h; procedure, shortened: as §1
# Staphylococcus aureus [5] = assay: Antibacterial activity against community-acquired methicillin-resistant panton-valentine leukocidin-positive Staphylococcus aureus isolate 1468 after 24 hrs by modified broth macrodilution method; settings: isolate 1468, 24 h; procedure, shortened: as §1
# Staphylococcus aureus [6] = assay: Antibacterial activity against vancomycin-resistant Staphylococcus aureus after 24 hrs by modified broth macrodilution method; procedure, shortened: as §1
# Staphylococcus aureus [7] = assay: Antibacterial activity against hospital-acquired methicillin-resistant Staphylococcus aureus isolate 1867 after 24 hrs by modified broth macrodilution method; settings: isolate 1867, 24 h; procedure, shortened: as §1
# Staphylococcus aureus [8] = assay: Antibacterial activity against vancomycin-intermediate Staphylococcus aureus isolate 1014 after 24 hrs by modified broth macrodilution method; settings: isolate 1014, 24 h; procedure, shortened: as §1
# Staphylococcus aureus [9] = assay: Antibacterial activity against community-acquired methicillin-resistant panton-valentine leukocidin-positive Staphylococcus aureus isolate 813 after 24 hrs by modified broth macrodilution method; settings: isolate 813, 24 h; procedure, shortened: as §1
# Staphylococcus aureus [10] = assay: Antibacterial activity against vancomycin-hetero-intermediate Staphylococcus aureus isolate 873 after 24 hrs by modified broth macrodilution method; settings: isolate 873, 24 h; procedure, shortened: as §1
# Staphylococcus aureus [11] = assay: Antibacterial activity against vancomycin-intermediate Staphylococcus aureus isolate 1016 after 24 hrs by modified broth macrodilution method; settings: isolate 1016, 24 h; procedure, shortened: as §1
# Staphylococcus aureus [12] = assay: Antibacterial activity against community-acquired methicillin-resistant panton-valentine leukocidin-positive Staphylococcus aureus isolate 1469 after 24 hrs by modified broth macrodilution method; settings: isolate 1469, 24 h; procedure, shortened: as §1
# Staphylococcus aureus [13] = assay: Antibacterial activity against vancomycin-intermediate Staphylococcus aureus isolate 511 after 24 hrs by modified broth macrodilution method; settings: isolate 511, 24 h; procedure, shortened: as §1
# Staphylococcus aureus [14] = assay: Antibacterial activity against hospital-acquired methicillin-resistant Staphylococcus aureus isolate 1806 after 24 hrs by modified broth macrodilution method; settings: isolate 1806, 24 h; procedure, shortened: as §1
# Staphylococcus aureus [15] = assay: Antibacterial activity against vancomycin-intermediate Staphylococcus aureus isolate 1005 after 24 hrs by modified broth macrodilution method; settings: isolate 1005, 24 h; procedure, shortened: as §1
# Staphylococcus aureus [16] = assay: Antibacterial activity against vancomycin-intermediate Staphylococcus aureus after 24 hrs by modified broth macrodilution method; procedure, shortened: as §1
# Staphylococcus aureus [17] = assay: Antibacterial activity against vancomycin-resistant Staphylococcus aureus isolate 1263 after 24 hrs by modified broth macrodilution method; settings: isolate 1263, 24 h; procedure, shortened: as §1
# Staphylococcus aureus [18] = assay: Antibacterial activity against vancomycin-resistant Staphylococcus aureus isolate 557 after 24 hrs by modified broth macrodilution method; settings: isolate 557, 24 h; procedure, shortened: as §1
# Staphylococcus aureus [19] = assay: Antibacterial activity against vancomycin-resistant Staphylococcus aureus isolate 510 after 24 hrs by modified broth macrodilution method; settings: isolate 510, 24 h; procedure, shortened: as §1
# Staphylococcus aureus [20] = assay: Antibacterial activity against community-acquired methicillin-resistant panton-valentine leukocidin-positive Staphylococcus aureus isolate 1471 after 24 hrs by modified broth macrodilution method; settings: isolate 1471, 24 h; procedure, shortened: as §1
# Staphylococcus aureus [21] = assay: Antibacterial activity against vancomycin-intermediate Staphylococcus aureus isolate 1007 after 24 hrs by modified broth macrodilution method; settings: isolate 1007, 24 h; procedure, shortened: as §1
# Staphylococcus aureus [22] = assay: Antibacterial activity against hospital-acquired methicillin-resistant Staphylococcus aureus isolate 1851 after 24 hrs by modified broth macrodilution method; settings: isolate 1851, 24 h; procedure, shortened: as §1
# Staphylococcus aureus [23] = assay: Antibacterial activity against hospital-acquired methicillin-resistant Staphylococcus aureus isolate 1838 after 24 hrs by modified broth macrodilution method; settings: isolate 1838, 24 h; procedure, shortened: as §1
# Staphylococcus aureus [24] = assay: Antibacterial activity against community-acquired methicillin-resistant panton-valentine leukocidin-positive Staphylococcus aureus isolate 693 after 24 hrs by modified broth macrodilution method; settings: isolate 693, 24 h; procedure, shortened: as §1
# Staphylococcus aureus [25] = assay: Antibacterial activity against vancomycin-intermediate Staphylococcus aureus isolate 1008 after 24 hrs by modified broth macrodilution method; settings: isolate 1008, 24 h; procedure, shortened: as §1
# Staphylococcus aureus [26] = assay: Antibacterial activity against hospital-acquired methicillin-resistant Staphylococcus aureus isolate 1743 after 24 hrs by modified broth macrodilution method; settings: isolate 1743, 24 h; procedure, shortened: as §1
# Staphylococcus aureus [27] = assay: Antibacterial activity against vancomycin-intermediate Staphylococcus aureus isolate 1006 after 24 hrs by modified broth macrodilution method; settings: isolate 1006, 24 h; procedure, shortened: as §1
# Staphylococcus aureus [28] = assay: Antibacterial activity against methicillin-resistant Staphylococcus aureus isolate 2003 after 24 hrs by modified broth macrodilution method; settings: isolate 2003, 24 h; procedure, shortened: as §1
# Staphylococcus aureus [29] = assay: Antibacterial activity against hospital-acquired methicillin-resistant Staphylococcus aureus isolate 1766 after 24 hrs by modified broth macrodilution method; settings: isolate 1766, 24 h; procedure, shortened: as §1
# Staphylococcus aureus [30] = assay: Antibacterial activity against vancomycin-intermediate Staphylococcus aureus isolate 1013 after 24 hrs by modified broth macrodilution method; settings: isolate 1013, 24 h; procedure, shortened: as §1
# Staphylococcus aureus [31] = assay: Antibacterial activity against community-acquired methicillin-resistant panton-valentine leukocidin-positive Staphylococcus aureus isolate 1472 after 24 hrs by modified broth macrodilution method; settings: isolate 1472, 24 h; procedure, shortened: as §1
# Staphylococcus aureus [32] = assay: Antibacterial activity against community-acquired methicillin-resistant panton-valentine leukocidin-positive Staphylococcus aureus isolate 593 after 24 hrs by modified broth macrodilution method; settings: isolate 593, 24 h; procedure, shortened: as §1
# Staphylococcus aureus [33] = assay: Antibacterial activity against hospital-acquired methicillin-resistant Staphylococcus aureus isolate 1776 after 24 hrs by modified broth macrodilution method; settings: isolate 1776, 24 h; procedure, shortened: as §1
# Staphylococcus aureus [34] = assay: Antibacterial activity against vancomycin-intermediate Staphylococcus aureus isolate 1984 after 24 hrs by modified broth macrodilution method; settings: isolate 1984, 24 h; procedure, shortened: as §1
# Staphylococcus aureus [35] = assay: Antibacterial activity against community-acquired methicillin-resistant panton-valentine leukocidin-positive Staphylococcus aureus isolate 815 after 24 hrs by modified broth macrodilution method; settings: isolate 815, 24 h; procedure, shortened: as §1
# Staphylococcus aureus [36] = assay: Antibacterial activity against community-acquired methicillin-resistant panton-valentine leukocidin-negative Staphylococcus aureus isolate 1470 after 24 hrs by modified broth macrodilution method; settings: isolate 1470, 24 h; procedure, shortened: as §1
# Staphylococcus aureus [37] = assay: Antibacterial activity against vancomycin-hetero-intermediate Staphylococcus aureus isolate 618 after 24 hrs by modified broth macrodilution method; settings: isolate 618, 24 h; procedure, shortened: as §1
# Staphylococcus aureus [38] = assay: Antibacterial activity against vancomycin-intermediate Staphylococcus aureus isolate 1004 after 24 hrs by modified broth macrodilution method; settings: isolate 1004, 24 h; procedure, shortened: as §1
# Staphylococcus aureus [39] = assay: Antibacterial activity against vancomycin-intermediate Staphylococcus aureus isolate 1009 after 24 hrs by modified broth macrodilution method; settings: isolate 1009, 24 h; procedure, shortened: as §1
# Staphylococcus aureus [40] = assay: Antibacterial activity against hospital-acquired methicillin-resistant Staphylococcus aureus isolate 1751 after 24 hrs by modified broth macrodilution method; settings: isolate 1751, 24 h; procedure, shortened: as §1
# Staphylococcus aureus [41] = assay: Antibacterial activity against vancomycin-intermediate Staphylococcus aureus isolate 1287 after 24 hrs by modified broth macrodilution method; settings: isolate 1287, 24 h; procedure, shortened: as §1
# Staphylococcus aureus [42] = assay: Antibacterial activity against vancomycin-intermediate Staphylococcus aureus isolate 1003 after 24 hrs by modified broth macrodilution method; settings: isolate 1003, 24 h; procedure, shortened: as §1
# Staphylococcus aureus [43] = assay: Antibacterial activity against vancomycin-susceptible Staphylococcus aureus after 24 hrs by modified broth macrodilution method
# Procedure, shortened: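 MICs determined in recent clinical MRSA isolates by a modified broth macrodilution method per CLSI recommendations, with 24 h incubation. Daptomycin tests used Mueller-Hinton broth supplemented with calcium. Value is the lowest inhibitory drug concentration.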
# Staphylococcus aureus [44] = assay: Antibacterial activity against vancomycin-intermediate Staphylococcus aureus isolate 1011 after 24 hrs by modified broth macrodilution method; settings: isolate 1011, 24 h; procedure, shortened: as §1
# Staphylococcus aureus [45] = assay: Antibacterial activity against vancomycin-intermediate Staphylococcus aureus isolate 1015 after 24 hrs by modified broth macrodilution method; settings: isolate 1015, 24 h; procedure, shortened: as §1
# Staphylococcus aureus [46] = assay: Antibacterial activity against vancomycin-intermediate Staphylococcus aureus isolate 555 after 24 hrs by modified broth macrodilution method; settings: isolate 555, 24 h; procedure, shortened: as §1
# Staphylococcus aureus [47] = assay: Antibacterial activity against vancomycin-intermediate Staphylococcus aureus isolate 1010 after 24 hrs by modified broth macrodilution method; settings: isolate 1010, 24 h; procedure, shortened: as §1
# Staphylococcus aureus [48] = assay: Antibacterial activity against hospital-acquired methicillin-resistant Staphylococcus aureus isolate 1808 after 24 hrs by modified broth macrodilution method; settings: isolate 1808, 24 h; procedure, shortened: as §1
# Staphylococcus aureus [49] = assay: Antibacterial activity against vancomycin-resistant Staphylococcus aureus isolate 1264 after 24 hrs by modified broth macrodilution method; settings: isolate 1264, 24 h; procedure, shortened: as §1
# Staphylococcus aureus [50] = assay: Antibacterial activity against vancomycin-intermediate Staphylococcus aureus isolate 770 after 24 hrs by modified broth macrodilution method; settings: isolate 770, 24 h; procedure, shortened: as §1
# Staphylococcus aureus [51] = assay: Antibacterial activity against vancomycin-intermediate Staphylococcus aureus isolate 1017 after 24 hrs by modified broth macrodilution method; settings: isolate 1017, 24 h; procedure, shortened: as §1
structure (smiles),measurement,setting,value
CCCCCCCCCC(=O)N[C@@H](Cc1c[nH]c2ccccc12)C(=O)N[C@H](CC(N)=O)C(=O)N[C@@H](CC(=O)O)C(=O)N[C@@H]1C(=O)NCC(=O)N[C@@H](CCCN)C(=O)N[C@@H](CC(=O)O)C(=O)N[C@H](C)C(=O)N[C@@H](CC(=O)O)C(=O)NCC(=O)N[C@H](CO)C(=O)N[C@@H]([C@H](C)CC(=O)O)C(=O)N[C@@H](CC(=O)c2ccccc2N)C(=O)O[C@@H]1C,MIC,Staphylococcus aureus [1],0.5 µg/mL
same,MIC,Staphylococcus aureus [2],0.25 µg/mL
same,MIC,Staphylococcus aureus [3],1 µg/mL
same,MIC,Staphylococcus aureus [4],0.5 µg/mL
same,MIC,Staphylococcus aureus [5],1 µg/mL
same,MIC,Staphylococcus aureus [6],0.25 µg/mL
same,MIC,Staphylococcus aureus [7],0.5 µg/mL
same,MIC,Staphylococcus aureus [8],2 µg/mL
same,MIC,Staphylococcus aureus [9],0.5 µg/mL
same,MIC,Staphylococcus aureus [10],0.5 µg/mL
same,MIC,Staphylococcus aureus [11],2 µg/mL
same,MIC,Staphylococcus aureus [12],0.5 µg/mL
same,MIC,Staphylococcus aureus [13],1 µg/mL
same,MIC,Staphylococcus aureus [14],0.5 µg/mL
same,MIC,Staphylococcus aureus [15],1 µg/mL
same,MIC,Staphylococcus aureus [16],0.5 µg/mL
same,MIC,Staphylococcus aureus [17],0.5 µg/mL
same,MIC,Staphylococcus aureus [18],0.25 µg/mL
same,MIC,Staphylococcus aureus [19],0.5 µg/mL
same,MIC,Staphylococcus aureus [20],0.5 µg/mL
same,MIC,Staphylococcus aureus [21],2 µg/mL
same,MIC,Staphylococcus aureus [22],0.5 µg/mL
same,MIC,Staphylococcus aureus [23],0.5 µg/mL
same,MIC,Staphylococcus aureus [24],0.5 µg/mL
same,MIC,Staphylococcus aureus [25],2 µg/mL
same,MIC,Staphylococcus aureus [26],0.25 µg/mL
same,MIC,Staphylococcus aureus [27],2 µg/mL
same,MIC,Staphylococcus aureus [28],0.5 µg/mL
same,MIC,Staphylococcus aureus [29],1 µg/mL
same,MIC,Staphylococcus aureus [30],2 µg/mL
same,MIC,Staphylococcus aureus [31],0.5 µg/mL
same,MIC,Staphylococcus aureus [32],0.5 µg/mL
same,MIC,Staphylococcus aureus [33],0.5 µg/mL
same,MIC,Staphylococcus aureus [34],2 µg/mL
same,MIC,Staphylococcus aureus [35],0.5 µg/mL
same,MIC,Staphylococcus aureus [36],0.5 µg/mL
same,MIC,Staphylococcus aureus [37],1 µg/mL
same,MIC,Staphylococcus aureus [38],0.5 µg/mL
same,MIC,Staphylococcus aureus [39],2 µg/mL
same,MIC,Staphylococcus aureus [40],0.5 µg/mL
same,MIC,Staphylococcus aureus [41],2 µg/mL
same,MIC,Staphylococcus aureus [42],2 µg/mL
same,MIC,Staphylococcus aureus [43],0.25 µg/mL
same,MIC,Staphylococcus aureus [44],1 µg/mL
same,MIC,Staphylococcus aureus [45],1 µg/mL
same,MIC,Staphylococcus aureus [46],4 µg/mL
same,MIC,Staphylococcus aureus [47],1 µg/mL
same,MIC,Staphylococcus aureus [48],0.5 µg/mL
same,MIC,Staphylococcus aureus [49],0.25 µg/mL
same,MIC,Staphylococcus aureus [50],0.5 µg/mL
same,MIC,Staphylococcus aureus [51],1 µg/mL
